Reference: ChEMBL document CHEMBL1144485, “The synthesis and the in vitro cytotoxicity studies of bisnaphthalimidopropyl polyamine derivatives against colon cancer cells and parasite Leishmania infantum” (Bioorg Med Chem, 2007)

Tests used:
[1] = tested on: Caco-2; assay: Cytotoxicity activity against Caco-2 cells after 24 by MTT assay; format: cell-based; settings: Homo sapiens
How it was run: (§1)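 Caco-2 cells in Earle's MEM with 10% FCS, glutamine, non-essential amino acids, penicillin/streptomycin; seeded at 2 × 10^4 cells cm−2, 24 h before drug. Compounds (stock in 20% DMSO, diluted in medium) at 0.01–40 µM for 24 or 48 h, 37 °C. MTT 1 mg/ml in serum-free medium 4 h, DMSO solubilisation, A560. IC50 = 50% absorbance reduction vs control from fitted log line; six replicates, mean ± SD.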

[2] = tested on: Caco-2; assay: Cytotoxicity activity against Caco-2 cells after 48 by MTT assay; format: cell-based; settings: Homo sapiens; how it was run: as §1
[3] = tested on: Leishmania infantum; assay: Cytotoxicity activity against Leishmania infantum after 72 hrs by MTT assay; format: functional, organism-based
How it was run: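 L. infantum promastigotes (clone MHOM/MA671TMA-P263), log phase (2-day culture), grown at 27 °C in RPMI with 10% heat-inactivated FBS, 2 mM glutamine, 20 mM Hepes, penicillin/streptomycin. 10^6/ml exposed to serial drug concentrations (0.30–100 µM) for 3 days, 27 °C. MTT 0.25 mg/ml final, 4 h, 27 °C; SDS/DMF pH 4.8 lysis 1 h at 37 °C, A550. Growth IC50 by linear regression; at least five assays, ± SD.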

| SMILES | IC50 [1] [nM] | IC50 [2] [nM] | IC50 [3] [nM] |
| --- | --- | --- | --- |
| O=C1c2cccc3cccc(c23)C(=O)N1CCCNCCCCCCCCCCNCCCN1C(=O)c2cccc3cccc(c23)C1=O [BNIPDADEC] | 770 | 360 | – |
| O=C1c2cccc3cccc(c23)C(=O)N1CCCNCCCCCCCCCNCCCN1C(=O)c2cccc3cccc(c23)C1=O [BNIPDANON] | 3600 | 670 | 780 |
| O=C1c2cccc3cccc(c23)C(=O)N1CCCNCCCCCCCCNCCCN1C(=O)c2cccc3cccc(c23)C1=O [BNIPDAOCT] | 6200 | 3200 | 780 |
| O=C1c2cccc3cccc(c23)C(=O)N1CCCNCCNCCNCCCN1C(=O)c2cccc3cccc(c23)C1=O [BNIPDETA] | 21700 | 22300 | 740 |
| O=C1c2cccc3cccc(c23)C(=O)N1CCCNCCCNCCCNCCCN1C(=O)c2cccc3cccc(c23)C1=O [BNIPDPTA] | 5140 | 1540 | 1540 |
| O=C1c2cccc3cccc(c23)C(=O)N1CCCNCCCCNCCCNCCCN1C(=O)c2cccc3cccc(c23)C1=O [BNIPSPD] | 470 | 150 | 470 |
